Assay results from ChEMBL document CHEMBL4706643 (J Med Chem, 2021).
pIC50: −log10 of the molar value.

How the values were obtained:
[1] = biological target: T1, Hepatic sodium/bile acid cotransporter (Homo sapiens, UniProt Q14973); test: Inhibition of human NTCP expressed in human HepG2 cells assessed as decrease in NTCP surface expression at 2 uM incubated for 2 hrs by DAPI staining based analysis; type: cell-based; details: hepg2, 2 h
T1 sequence (Q14973 whole entry): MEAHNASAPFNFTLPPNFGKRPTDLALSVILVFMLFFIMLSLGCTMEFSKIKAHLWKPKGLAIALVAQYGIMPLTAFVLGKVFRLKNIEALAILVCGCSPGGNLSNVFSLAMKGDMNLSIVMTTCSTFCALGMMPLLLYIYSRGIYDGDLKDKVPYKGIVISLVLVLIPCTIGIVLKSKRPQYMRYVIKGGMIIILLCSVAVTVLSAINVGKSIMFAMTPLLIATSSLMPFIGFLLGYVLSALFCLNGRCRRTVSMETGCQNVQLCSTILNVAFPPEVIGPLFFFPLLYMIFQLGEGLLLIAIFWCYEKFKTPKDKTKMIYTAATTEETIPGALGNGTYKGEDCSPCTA
Summary of the method: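 HepG2-NTCP cells treated 2 h with DMSO, compound or TLCA at 2 μM, then immunostained for NTCP to assess cell-surface distribution.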

[2] = Intrinsic clearance in rat liver microsomes at 1 uM preincubated for 5 mins followed by NADPH addition and measured upto 60 mins by LC-MS analysis; type: ADME, Microsome; details: time 65 min, read-out: CLH
[3] = Intrinsic clearance in mouse liver microsomes at 1 uM preincubated for 5 mins followed by NADPH addition and measured upto 60 mins by LC-MS analysis; type: ADME, Microsome; details: read-out: CLH
Summary of the method: (§1)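 Human or mouse liver microsomes, final 1 mg/mL in 0.05 M phosphate buffer pH 7.4; compound final 1 μM, preincubated 37 °C 5 min, started with 1 mM NADPH; sampled at 0, 5, 15, 30, 60 min, methanol quench, −20 °C 1 h, centrifuged, supernatant by LC–MS.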

Hepatitis B virus = test: Antiviral activity against HBV infected in human HepG2-NTCP cells assessed as reduction in HBeAg secretion cells inoculated with virus for 4 hrs at room temperature and 37 degree C for 24 hrs followed inoculum changed with PMM medium for every 2 days until day 5 post infection by ELISA; type: functional, organism-based
[4] = Intrinsic clearance in human liver microsomes at 1 uM preincubated for 5 mins followed by NADPH addition and measured upto 60 mins by LC-MS analysis; type: ADME, Microsome; details: read-out: CLH; summary of the method: as §1

SMILES	inhibition (INH) [1]	microsomal CLint at 1 µM [2] [µL/min/mg]	microsomal CLint at 1 µM [3] [µL/min/mg]	pIC50 (Hepatitis B virus)	microsomal CLint at 1 µM [4] [µL/min/mg]
C[C@H](CCC(=O)NCCS(=O)(=O)O)[C@H]1CC[C@H]2[C@@H]3CC[C@@H]4C[C@H](O)CC[C@]4(C)[C@H]3CC[C@]12C [TAUROLITHOCHOLIC ACID]	Active				
CC[C@@H]1NC(=O)[C@H]([C@@H]2O[C@@H](Sc3cccc(NCc4ccccc4)c3)C[C@H]2C)N(C)C(=O)[C@H](C(C)C)N(C)C(=O)[C@H](CC(C)C)N(C)C(=O)[C@H](CC(C)C)N(C)C(=O)[C@@H](C)NC(=O)[C@H](C)NC(=O)[C@H](CC(C)C)N(C)C(=O)[C@H](C(C)C)NC(=O)[C@H](CC(C)C)N(C)C(=O)CN(C)C1=O		1.4	2.1	6.77	6.1
CCOc1cccc(S[C@H]2C[C@@H](C)[C@H]([C@H]3C(=O)N[C@@H](CC)C(=O)N(C)CC(=O)N(C)[C@@H](CC(C)C)C(=O)N[C@@H](C(C)C)C(=O)N(C)[C@@H](CC(C)C)C(=O)N[C@@H](C)C(=O)N[C@H](C)C(=O)N(C)[C@@H](CC(C)C)C(=O)N(C)[C@@H](CC(C)C)C(=O)N(C)[C@@H](C(C)C)C(=O)N3C)O2)c1		2.3	4	6.74	18.5
CCCCc1ccc(S[C@H]2C[C@@H](C)[C@H]([C@H]3C(=O)N[C@@H](CC)C(=O)N(C)CC(=O)N(C)[C@@H](CC(C)C)C(=O)N[C@@H](C(C)C)C(=O)N(C)[C@@H](CC(C)C)C(=O)N[C@@H](C)C(=O)N[C@H](C)C(=O)N(C)[C@@H](CC(C)C)C(=O)N(C)[C@@H](CC(C)C)C(=O)N(C)[C@@H](C(C)C)C(=O)N3C)O2)cc1		4	2.5	6.58	6.1

Second part, the compound after the results:

inhibition (INH) [1]	microsomal CLint at 1 µM [2] [µL/min/mg]	microsomal CLint at 1 µM [3] [µL/min/mg]	pIC50 (Hepatitis B virus)	microsomal CLint at 1 µM [4] [µL/min/mg]	SMILES
	2	3.3	7.00	14.8	CC[C@@H]1NC(=O)[C@H]([C@@H]2O[C@@H](Sc3ccc(Cl)c(OC)c3)C[C@H]2C)N(C)C(=O)[C@H](C(C)C)N(C)C(=O)[C@H](CC(C)C)N(C)C(=O)[C@H](CC(C)C)N(C)C(=O)[C@@H](C)NC(=O)[C@H](C)NC(=O)[C@H](CC(C)C)N(C)C(=O)[C@H](C(C)C)NC(=O)[C@H](CC(C)C)N(C)C(=O)CN(C)C1=O
	0.7	5.5	6.93	10.2	CC[C@@H]1NC(=O)[C@H]([C@@H]2O[C@@H](Sc3cc(OC)cc(OC)c3)C[C@H]2C)N(C)C(=O)[C@H](C(C)C)N(C)C(=O)[C@H](CC(C)C)N(C)C(=O)[C@H](CC(C)C)N(C)C(=O)[C@@H](C)NC(=O)[C@H](C)NC(=O)[C@H](CC(C)C)N(C)C(=O)[C@H](C(C)C)NC(=O)[C@H](CC(C)C)N(C)C(=O)CN(C)C1=O
	0.8	7.1	6.91		CC[C@@H]1NC(=O)[C@H]([C@@H]2O[C@@H](Sc3cccc(OCc4ccc(F)cc4C)c3)C[C@H]2C)N(C)C(=O)[C@H](C(C)C)N(C)C(=O)[C@H](CC(C)C)N(C)C(=O)[C@H](CC(C)C)N(C)C(=O)[C@@H](C)NC(=O)[C@H](C)NC(=O)[C@H](CC(C)C)N(C)C(=O)[C@H](C(C)C)NC(=O)[C@H](CC(C)C)N(C)C(=O)CN(C)C1=O
	3	2.1		7.7	CC[C@@H]1NC(=O)[C@H]([C@@H]2O[C@H](Sc3cccc(OCc4ccccc4)c3)C[C@H]2C)N(C)C(=O)[C@H](C(C)C)N(C)C(=O)[C@H](CC(C)C)N(C)C(=O)[C@H](CC(C)C)N(C)C(=O)[C@@H](C)NC(=O)[C@H](C)NC(=O)[C@H](CC(C)C)N(C)C(=O)[C@H](C(C)C)NC(=O)[C@H](CC(C)C)N(C)C(=O)CN(C)C1=O
		2.2	6.94	4.2	CC[C@@H]1NC(=O)[C@H]([C@@H]2O[C@@H](Sc3cc(Cl)cc(OC)c3)C[C@H]2C)N(C)C(=O)[C@H](C(C)C)N(C)C(=O)[C@H](CC(C)C)N(C)C(=O)[C@H](CC(C)C)N(C)C(=O)[C@@H](C)NC(=O)[C@H](C)NC(=O)[C@H](CC(C)C)N(C)C(=O)[C@H](C(C)C)NC(=O)[C@H](CC(C)C)N(C)C(=O)CN(C)C1=O
	2	0.3	6.69	7.7	CC[C@@H]1NC(=O)[C@H]([C@@H]2O[C@@H](Sc3cccc(OCc4ccc(F)cc4)c3)C[C@H]2C)N(C)C(=O)[C@H](C(C)C)N(C)C(=O)[C@H](CC(C)C)N(C)C(=O)[C@H](CC(C)C)N(C)C(=O)[C@@H](C)NC(=O)[C@H](C)NC(=O)[C@H](CC(C)C)N(C)C(=O)[C@H](C(C)C)NC(=O)[C@H](CC(C)C)N(C)C(=O)CN(C)C1=O
